Results from ChEMBL document CHEMBL5576156, “New pyrazole-pyridazine hybrids as selective COX-2 inhibitors: design, synthesis, molecular docking, in silico studies and investigation of their anti-inflammatory potential by evaluation of TNF-α, IL-6, PGE-2 and NO in LPS-induced RAW264.7 macrophages” (RSC Med Chem, 2024).

Key:
[1] = test system: Rattus norvegicus; assay: Antiinflammatory activity against carrageenin-induced rat paw edema at 10 mg/kg, po pretreated with carrageenin for 1 hr followed by compound addition and measured after 3 hrs; format: functional
[2] = test system: RAW264.7; assay: Antiinflammatory activity against LPS induced mouse RAW264.7 cells assessed as decrease in IL6 production at 50 uM after 24 hrs by ELISA; format: functional; design: scale not given: the % may be the effect or the level left
In short: (§1)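 RAW264.7 cells seeded at 5 × 10^3 per well and held 24 h at 37 °C, 5% CO2. Test compound given at 50 μM together with LPS 1 μg mL−1. Untreated cells were the blank, and LPS + DMSO (0.1% v/v final) was the negative control. IL-6, PGE-2 and TNF-α in the medium were measured by ELISA kits 24 h after treatment.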

[3] = test system: RAW264.7; assay: Antiinflammatory activity against LPS induced mouse RAW264.7 cells assessed as decrease in TNFalpha production at 50 uM after 24 hrs by ELISA; format: functional; design: scale not given: the % may be the effect or the level left; in short: as §1
[4] = test system: RAW264.7; assay: Antiinflammatory activity against LPS induced mouse RAW264.7 cells assessed as decrease in PGE2 production at 50 uM after 24 hrs by ELISA; format: functional; design: scale not given: the % may be the effect or the level left; in short: as §1
[5] = test system: RAW264.7; assay: Antiinflammatory activity in LPS-induced mouse RAW264.7 cells assessed as inhibition of NO production at 20 uM pretreated for 2 hrs followed by LPS stimulation and measured after 24 hrs by Griess reagent based assay; format: functional; design: scale not given: the % may be the effect or the level left; conditions: time 26 hrs
In short: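 RAW264.7 cells pretreated with compound for 2 h, then stimulated with LPS 1 μg mL−1 for 24 h. Culture medium was mixed 1:1 with Griess reagent and held 10 min at room temperature. Absorbance at 540 nm was read as the NO indicator.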

[6] = molecular target: T1, Prostaglandin G/H synthase 2 (Homo sapiens) (UniProt P35354); assay: Inhibition of COX-2 in human whole blood at 8 uM incubated for 24 hrs by immunoassay relative to control; format: tissue-based
T1 sequence (whole entry): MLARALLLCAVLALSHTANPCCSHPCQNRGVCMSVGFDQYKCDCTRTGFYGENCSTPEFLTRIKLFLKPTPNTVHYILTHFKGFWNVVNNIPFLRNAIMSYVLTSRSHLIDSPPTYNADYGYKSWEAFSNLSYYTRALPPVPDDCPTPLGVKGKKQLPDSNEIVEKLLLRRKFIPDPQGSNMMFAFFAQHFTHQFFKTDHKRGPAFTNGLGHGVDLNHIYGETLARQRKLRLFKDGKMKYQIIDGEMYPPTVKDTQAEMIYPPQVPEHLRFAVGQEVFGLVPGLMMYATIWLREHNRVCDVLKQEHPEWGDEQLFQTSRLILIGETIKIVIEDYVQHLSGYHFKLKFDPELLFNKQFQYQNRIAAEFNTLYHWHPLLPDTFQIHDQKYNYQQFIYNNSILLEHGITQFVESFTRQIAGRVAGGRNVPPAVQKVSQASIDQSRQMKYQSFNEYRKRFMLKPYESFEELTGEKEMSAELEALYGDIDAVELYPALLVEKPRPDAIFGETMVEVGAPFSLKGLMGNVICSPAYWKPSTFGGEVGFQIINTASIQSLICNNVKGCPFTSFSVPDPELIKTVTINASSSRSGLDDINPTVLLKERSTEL

Row | inhibition [6] [%] | SMILES | Activity [1] [%] | Activity [2] [%] | Activity [3] [%] | Activity [4] [%] | Activity [5] [%]
1 | – | Cc1cc(C)n(-c2ccc(=O)n(CC(=O)NCc3ccccc3)n2)n1 | 84 | – | – | – | –
2 | – | COc1cc(/C=N/C2=NN=C(N)C2c2ccc(Cl)nn2)cc(OC)c1OC (stereo unspecified) | – | 78 | 70 | 64 | 70
3 | 78 | Cc1ccc(-c2cc(C(F)(F)F)nn2C2=NNC(Cl)C=C2)cc1 (stereo unspecified) | – | – | – | – | –
4 | – | COc1cc(/C=N/C2=NNC(=O)C2c2ccc(Cl)nn2)cc(OC)c1OC (stereo unspecified) | – | 62 | 48 | 44 | –
5 | – | Cc1ccc(-c2cc(C(F)(F)F)nn2-c2ccc(S(N)(=O)=O)cc2)cc1 [CELECOXIB] | – | 83 | 75 | 69 | –
6 | – | NC1=NN=C(/N=C/c2ccc(Br)cc2)C1c1ccc(Cl)nn1 (stereo unspecified) | – | 65 | 65 | 60 | 53
